Screens: PubChem, several laboratories
MBD2 DNA inh: inhibitors of human MBD2 binding to methylated oligonucleotide; 370,000 compounds, 0.31% hits; AID 686964; TR-FRET; inhibition, % at 4.4 µM; Q9UBB5; in the data active = inhibition above about 13%
DNMT1 inh: inhibitors of human DNMT1. P26358. DNMT1 molecular beacon, Hinp1I cleavage, fluorescence. inhibition (reported as % activation of signal), % at 10 µM. 360,000 compounds, 0.83% hits; in the data active = inhibition above about 50%
SUMO1 PPI mod: alters human SUMO1 binding to SIM partners; SUMO1 binding to a labelled peptide, TR-FRET, 1 h; inhibition, % at 20 µM; 360,000 compounds, 0.33% hits; in the data active = inhibition above about 37%
UHRF1 binding: UHRF1 methyl-DNA binding inhibition. Q96T88. UHRF1 binding to methylated oligo, TR-FRET. inhibition, % at 4.4 µM. 370,000 compounds, 0.75% hits; in the data active = inhibition above about 21%;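 note: UHRF1 SRA domain binding a hemimethylated CpG hairpin DNA probe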
DSG3 Ab inh: blocks pemphigus antibody binding to human desmoglein-3 | AID 588358 | binding (percent of control), % at 10 µM | P32926 | DSG3-coupled beads, scFv-anti-DSG3-GFP binding, flow cytometry; hits give low values | 310,000 compounds, 0.48% hits;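 active = binding more than 3 SD below its plate's average and above zero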;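 note: hits lower antibody fragment binding to DSG3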
Target sequence (P32926 whole entry, looked up, the tested form may be a part): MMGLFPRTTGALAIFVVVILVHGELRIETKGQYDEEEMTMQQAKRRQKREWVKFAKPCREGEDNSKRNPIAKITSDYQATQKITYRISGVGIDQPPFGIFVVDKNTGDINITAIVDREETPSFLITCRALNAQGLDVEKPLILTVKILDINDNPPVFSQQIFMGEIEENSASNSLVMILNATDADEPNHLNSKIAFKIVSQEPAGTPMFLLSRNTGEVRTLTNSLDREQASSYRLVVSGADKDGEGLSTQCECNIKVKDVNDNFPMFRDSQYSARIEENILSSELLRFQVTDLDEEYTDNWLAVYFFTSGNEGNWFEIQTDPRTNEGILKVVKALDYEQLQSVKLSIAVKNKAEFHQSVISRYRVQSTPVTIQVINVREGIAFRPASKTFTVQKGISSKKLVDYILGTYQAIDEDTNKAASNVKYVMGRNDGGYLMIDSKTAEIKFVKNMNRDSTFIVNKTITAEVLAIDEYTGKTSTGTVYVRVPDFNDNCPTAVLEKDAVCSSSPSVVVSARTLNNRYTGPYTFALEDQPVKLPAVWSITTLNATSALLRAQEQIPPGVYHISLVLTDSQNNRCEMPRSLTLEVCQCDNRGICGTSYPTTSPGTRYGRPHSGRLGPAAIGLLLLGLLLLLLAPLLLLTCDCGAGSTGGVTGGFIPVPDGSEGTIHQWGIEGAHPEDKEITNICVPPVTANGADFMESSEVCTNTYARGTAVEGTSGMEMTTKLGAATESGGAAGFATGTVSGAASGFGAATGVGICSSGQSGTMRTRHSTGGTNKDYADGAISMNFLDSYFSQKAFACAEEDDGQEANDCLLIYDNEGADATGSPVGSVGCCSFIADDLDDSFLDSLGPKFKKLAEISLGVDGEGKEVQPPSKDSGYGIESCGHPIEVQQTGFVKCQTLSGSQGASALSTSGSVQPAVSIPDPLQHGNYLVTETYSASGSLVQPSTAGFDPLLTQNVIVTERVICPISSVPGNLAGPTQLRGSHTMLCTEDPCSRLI
HCV NS3 hel inh: blocks Hepatitis C virus NS3 helicase unwinding | inhibition, % at 10.9 µM | NS3 helicase DNA unwinding, Cy5 molecular beacon fluorescence | 290,000 compounds, 0.56% hits;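 active = inhibition above the mean of all tested compounds plus 3 SD, set per campaign, cut at about 35% in these data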
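test system = hepatitis C virus NS3 helicase domain fragment enzyme | reagent = annealed dual-labelled DNA beacon duplex, ATP-started | times = 1 h at 25 °C | detection = Cy5 fluorescence, 0 and 60 min reads | read-out basis = percent inhibition from t60/t0 fluorescence ratio | control set = DMSO and thioflavine S | replication = one well per compound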
DNMT1 interf DR: counter-screen for DNMT1 inhibitors: spectral interference, dose response. shares compounds with DNMT1 inh. molecular beacon fluorescence. IC50, µM. 200 tested, under 10 active. AID 602382; call rule not given here
DNMT1 inh conf: DNMT1 inhibition confirmation, single concentration. 2,300 compounds, 8% hits. shares compounds with DNMT1 inh. DNMT1 molecular beacon HinP1I cleavage, fluorescence. inhibition, % at 10 µM. AID 602385;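 active = average inhibition of at least 30% in the single-concentration confirmation test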
Beacon interf: beacon fluorescence artifact counter-screen. activation (fluorescence interference), % at 10 µM. shares compounds with DNMT1 inh. 2,300 compounds, 1% hits. DNMT1 molecular beacon spectral interference counterscreen, fluorescence 485/520;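 active = activation of at least 30% at 10 µM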;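 note: DNMT1 catalytic domain with a HinP1I cleavage step and a FAM/dabcyl DNA beacon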
Of the large screens only hits and unclear results are named; the others gave an inactive call (follow-up assays come after a bar, where shown). Compounds with a hit are over-represented: about 2.5% of the library has one in this group of screens.

COc1ccc(C(=O)Nc2ccc(NC(=O)c3cccs3)cc2)cc1[N+](=O)[O-]	none | DNMT1 inh conf inactive | Beacon interf inactive
O=C(NCc1cccc(CNC(=O)c2ccco2)c1)c1ccco1	none
Cc1ccc2c(c1)C(CS(=O)(=O)NC1CCCC1)NC2 (stereo not drawn)	none (no result: DNMT1 inh, SUMO1 PPI mod, DSG3 Ab inh, HCV NS3 hel inh)
O=C(COC(=O)c1cccs1)NCc1ccco1	DNMT1 inh 73 (no result: HCV NS3 hel inh) | DNMT1 inh conf inactive | Beacon interf inactive
Clc1ccc(OCc2nn3c(C4CCCCC4)nnc3s2)c(Cl)c1	none
Cc1c(C(=O)O)cccc1-c1ccc(/C=N/n2cnnc2)o1	DNMT1 inh 58 | DNMT1 inh conf inactive | Beacon interf inactive
Cc1cc2cc(C)c(NCCNC(=O)c3ccccc3F)nc2cc1C	none
C=CC[C@@H](CC(=O)N[C@@H](CO)Cc1ccccc1)C(=O)NC[C@@H](OC(=O)[C@@H](CC=C)Cc1ccc(F)cc1)c1ccccc1	DNMT1 inh 66 (no result: HCV NS3 hel inh) | DNMT1 inh conf inactive | Beacon interf inactive
Cc1ccc(CNC(=O)CCS(=O)(=O)c2ccc(Br)cc2)cc1	DNMT1 inh 89.3 | DNMT1 inh conf inactive | Beacon interf inactive
COCCCn1c(C(=O)Nc2ccc3c(c2)OCO3)cc2c(=O)n3cccc(C)c3nc21	DNMT1 inh 83 (no result: HCV NS3 hel inh) | DNMT1 inh conf inactive | Beacon interf inactive
C#CCSc1nsc(SCC#C)c1C#N	DNMT1 inh 77 | DNMT1 inh conf inactive | Beacon interf inactive
CCc1nc(Nc2ccncc2)c2oc3ccccc3c2n1	DNMT1 inh 51 | DNMT1 inh conf inactive | Beacon interf inactive
O=C(N/N=C/c1ccc(OC(=O)c2ccc3c(c2)OCO3)cc1)c1cncc(Br)c1	DNMT1 inh 117 | DNMT1 inh conf inactive | Beacon interf inactive
COc1cccc(N(C(=O)Cn2nnc(-c3ccc(Cl)cc3)n2)C(C(=O)NCC2CCCO2)c2ccc(C)cc2)c1 (stereo not drawn)	DNMT1 inh 59 | DNMT1 inh conf inactive | Beacon interf inactive
COc1ccc(CNC(=O)C2CC(c3ccccc3C(F)(F)F)=NO2)cc1 (stereo not drawn)	DNMT1 inh 72 (no result: HCV NS3 hel inh) | DNMT1 inh conf inactive | Beacon interf inactive
O=C(Cn1cnc(Cl)c1Cl)c1ccccc1	none
Cc1ccccc1-c1ccc(=O)n(CC(=O)Nc2ccc(S(=O)(=O)N(C)C)cc2)n1	none
Cc1cccc(NC(=O)C2c3ccccc3Oc3ccccc32)n1	none
Cc1nc(C)c(C(=O)Nc2ncc([N+](=O)[O-])s2)o1	DNMT1 inh 69 | DNMT1 inh conf inactive | Beacon interf inactive
CC1=C/C(=C\c2ccc(Br)o2)C(=O)O1	MBD2 DNA inh 15.6, DNMT1 inh 105.7, UHRF1 binding 52.7 | DNMT1 interf DR inactive | DNMT1 inh conf 46.2 | Beacon interf inactive
CC(C)c1ccc(N(CC(=O)NCC2CCCO2)C(=O)Cn2nnc(-c3cccs3)n2)cc1 (stereo not drawn)	none
Cc1ccsc1/C=C/C1=Cc2c(sc(NC(=O)CSc3n[nH]c(N)n3)c2C#N)C(C)(C)C1	DNMT1 inh 90, DSG3 Ab inh 70 | DNMT1 inh conf inactive | Beacon interf inactive
COc1ccccc1/C=C/C=N/n1c(-c2ccco2)n[nH]c1=S	none (no result: DSG3 Ab inh)
COc1cc(C(=O)NCC(c2cccs2)N2CCc3ccccc32)cc(OC)c1OC (stereo not drawn)	none (no result: HCV NS3 hel inh)
CCN(CC)C(C)C(=O)NCC1(c2ccccc2)CCOCC1 (stereo not drawn)	none (no result: DSG3 Ab inh)
CCC(=NNS(=O)(=O)c1ccc(C)cc1)c1ccc(OC)c(C)c1	none (no result: HCV NS3 hel inh)
Cc1ccc(S(=O)(=O)N2[C@@H](c3ccc(C(C)(C)C)cc3)C(C(=O)O)=CC[C@H]2c2ccc(C(C)C)cc2)cc1	DNMT1 inh 58 (no result: HCV NS3 hel inh) | DNMT1 interf DR inactive | DNMT1 inh conf 52 | Beacon interf inactive
CC1(OC(=O)c2ccc(Cl)nc2)C(=O)C=C2C=C3CCCN3C=C2C1=O (stereo not drawn)	DNMT1 inh 66 (no result: HCV NS3 hel inh) | DNMT1 inh conf inactive | Beacon interf inactive
